According to ChEMBL document CHEMBL1641462, “Synthesis and in vivo evaluation of ¹⁸F-fluoroethyl GF120918 and XR9576 as positron emission tomography probes for assessing the function of drug efflux transporters” (Bioorg Med Chem, 2011):
Active and inactive are the calls of the source.

What was measured:
Format in all cases: cell-based
Conditions in all cases: 7.4 M; tested as the 18F-labelled form
[1] = (§1) Increase of P-glycoprotein-mediated intracellular drug uptake expressed in human MES-SA/Dx5 cells at 7.4 MBq/ml after 120 mins by gamma counting in presence of 10 uM of XR9576
Summary of the method: (§2)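 MES-SA/Dx5 doxorubicin-resistant human uterine sarcoma cells grown in McCoy's 5A + 10% FCS at 37 °C, 5% CO2; monolayers (10^5 cells/well) incubated 120 min with 7.4 MBq/ml [18F]-tracer ± 10 µM inhibitor. Washed five times in cold PBS, lysed in 0.2 M NaOH, gamma counted, normalized to protein (%ICD/mg). Percent increase vs untreated cells; triplicate.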

[2] = as §1, with “quinoline-3-carboxylic acid [2-(4-{2-[7-(2-fluoroethoxy)- 6-methoxy-3,4-dihydro-1H-isoquinolin-2-yl]ethyl}phenylc arbamoyl)-4,5-dimethoxyphenyl]amide” for “XR9576”; summary of the method: as §2
[3] = Increase of P-glycoprotein-mediated intracellular drug uptake expressed in human MES-SA/Dx5 cells at 7.4 MBq/ml after 120 mins by gamma counting in presence of 10 uM of GF120918; summary of the method: as §2
[4] = Increase of P-glycoprotein-mediated intracellular drug uptake expressed in human MES-SA/Dx5 cells at 7.4 MBq/ml after 120 mins by gamma counting in presence of 10 uM of N-(4-(2-(1,2,3,4-tetrahydro-6,7-dimethoxy-2- isoquinolinyl)ethyl)phenyl)-9,10-dihydro-5-fluoroethoxy-9- oxo-4-acridine carboxamide; summary of the method: as §2

Measured: Drug uptake

COc1cc2c(cc1OC)CN(CCc1ccc(NC(=O)c3cccc4c(=O)c5cccc(OCCF)c5[nH]c34)cc1)CC2
active: [1] | [2] | [3] | [4]

COc1cc(NC(=O)c2cnc3ccccc3c2)c(C(=O)Nc2ccc(CCN3CCc4cc(OC)c(OCCF)cc4C3)cc2)cc1OC
active: [1] | [2] | [3] | [4]
